# According to ChEMBL document CHEMBL4513216, “Probing the Open Global Health Chemical Diversity Library for Multistage-Active Starting Points for Next-Generation Antimalarials” (ACS Infect Dis, 2020):
# Test: Toxicity liver stage against HepG2, at 10uM
# Assay type: cell-based
# Design: test concentration 10 uM, cell line HepG2-A16-CD81EGFP
# Conditions: human, HepG2-A16-CD81EGFP cells; read-out: INHIBITION
# Method in brief: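 Uninfected HepG2-A16-CD81EGFP cells, 3 × 10^3 per well, 1536-well, plated on prespotted compound at 10 μM final, parasite-free screening media added to match infected plates; puromycin 10 μM positive, DMSO 0.5% negative; run in parallel with 48 h PbLuc assay at 37 °C, 5% CO2; viability by CellTiter-Glo luminescence, normalized to controls.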
row,SMILES,cytotoxicity at 10 µM
1,Cc1nc[nH]c1CN1CCC(CNC(=O)c2cccc3cnccc23)C1 (stereo not drawn),-10.1%
2,CCS(=O)(=O)NC1CCCN(Cc2ccn(C)c(=O)c2)C1 (stereo not drawn),-1.82%
3,Cc1cccc(C(C(=O)N2CC(c3ccncc3)C2)N(C)C)c1 (stereo not drawn),-8.29%
4,COCCc1noc(C2CCN(S(=O)(=O)c3cccs3)CC2)n1,7.51%
5,Clc1ccc(-n2cc(CNC3CCc4ncnn4C3)cn2)cc1 (stereo not drawn),0.77%
6,Cc1cc(C(=O)N2CCN(S(C)(=O)=O)[C@@H](C)C2)c(F)cc1F,-1.78%
7,O=C(NC1CCC1)[C@@H]1CC[C@@H]2[C@@H](CCN2CCc2ccccc2)O1,-127%
8,COc1ccc(CC(=O)N2CCC3(CC2)CCN(CC(C)C)C3=O)cc1,1.11%
9,Cc1ccc(S(=O)(=O)N2CCC(c3n[nH]cc3C(=O)N(C)C)CC2)cc1,-1.73%
10,CC(C)CN1CC[C@@H]2[C@@H]1CCN2S(=O)(=O)c1cccs1,2.61%
11,CCc1nn(C)c(CC)c1CNC(=O)Nc1cccc([S+](C)[O-])c1 (stereo not drawn),-1.01%
12,O=C(c1cnco1)N1C[C@@H]2CC[C@H](Oc3ccccc3F)[C@@H]2C1,5.22%
13,CCc1ncnc(N2CCOCC2CCO)c1F (stereo not drawn),-2.56%
14,COCc1cccc(NC(C)C(=O)N(C)Cc2ccccc2)c1 (stereo not drawn),-0.42%
15,O=C(NCc1ccco1)[C@@H]1CCO[C@@H]2CCN(CC3CC3)C[C@@H]21,-78.7%
16,Cc1cnn(C2CN(Cc3nc(-c4ccccn4)no3)C2)c1,3.24%
17,CCCc1ccc(OCCNCc2ccco2)c(OC)c1,-2.04%
18,CN(C)Cc1ccc(C2CCCCN2C(=O)c2cc(=O)[nH]c(=O)[nH]2)cc1 (stereo not drawn),-3.95%
19,COc1cccc(Cn2ncnc2CCC(C)N2CCN(C)CC2)c1 (stereo not drawn),-4.05%
20,CN(C)c1cncc(-c2ccnc3c2ccn3C)n1,5.51%
21,CCC(Cn1ccc2[nH]c(=O)c(C#N)cc2c1=O)OC (stereo not drawn),2.33%
22,CNC(=O)COc1nc(C(C)(C)C)no1,-0.425%

row,SMILES,cytotoxicity at 10 µM
1,Cc1ccc2c(c1)c(CNC(=O)C1CC(=O)N(C3CC3)C1)nn2C (stereo not drawn),-0.502%
2,Cc1cc(C(=O)N(CCN(C)C)Cc2ccc(Cl)cc2)no1,0.242%
3,CC(C)c1ccc(/C=C/CC(=O)NC2CCS(=O)(=O)CC2)cc1,5.5%
4,c1cnn(Cc2nnc(C3CCN(C4CCOCC4)CC3)n2C2CC2)c1,-15.2%
5,Cc1nccc([C@@H]2C[C@@H]3CCN(S(=O)(=O)N(C)C)C[C@H]3O2)n1,-3.38%
6,CC(NC(=O)c1ccc(Cl)cc1)c1nnc(SCC(N)=O)n1C (stereo not drawn),6.27%
7,CCC(=O)c1ccc(OCC(=O)NCC2CCCO2)cc1 (stereo not drawn),-52.1%
8,Cn1ncc(C(=O)N2CCN(S(C)(=O)=O)CC2)c1Cl,7.58%
9,O=C(CCO)N1CCOC2(CCCN(C(=O)c3ccco3)C2)C1 (stereo not drawn),-11.7%
10,COC[C@@]12CCO[C@@H]1CCN(C(=O)C1CCSCC1)C2,-104%
11,CCOc1ccc(CN(CC)C(=O)c2ccc(C)[nH]c2=O)cc1OC,-6.83%
12,CCn1cc(NC(=O)NCC(c2cccc(OC)c2)N(C)C)cn1 (stereo not drawn),-7.25%
13,CC(C)(C)c1cnc(CNc2cccc(Cn3cnnc3)c2)o1,2.72%
14,Cn1cnc(S(=O)(=O)N2C[C@H]3CC[C@@H](C2)N(Cc2ccccn2)C3)c1,7.27%
15,CN(C)C(=O)CN1CCC2(CCCN(Cc3cccn3C)C2)C1=O (stereo not drawn),11.3%
16,CN1CCN(C[C@@H]2OC[C@H]3CN(Cc4cccc(F)c4)CC[C@H]32)CC1,-10.3%
17,CN(C)c1ncccc1CNC(=O)c1csc(Br)c1,-1.35%
18,CCCc1nccn1-c1ccc(C(O)CN2CCOCC2)cc1 (stereo not drawn),3.43%
19,Cc1nc2ccccc2c(=O)n1Cc1nnnn1C1CC1,-13.8%
20,Cc1cc(C(=O)N2CCCC(C)C2)ccc1NCc1nc(C(C)C)no1 (stereo not drawn),-9.84%
21,Cc1ccc(-c2nn3c(nc2=O)-c2ccccc2NC3C(=O)O)cc1C (stereo not drawn),19.3%
